ChEMBL document CHEMBL3421570, “Combinatorial Libraries As a Tool for the Discovery of Novel, Broad-Spectrum Antibacterial Agents Targeting the ESKAPE Pathogens” (J Med Chem, 2015)
Values after ≈ are worked out from the molar mass of the structure shown. Active and inactive are the calls of the source. The rule behind the calls is not given here.

Key:
Acinetobacter baumannii [1] = test: Antibiofilm activity against Acinetobacter baumannii incubated for 24 hrs followed by biofilm resuspension in PBS and measured after 24 hrs; assay type: functional
Procedure, shortened: (§1)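 Biofilms grown 24 h in 96-well plates from overnight cultures standardized to OD600 0.5 in fresh medium (human serum only for S. aureus; TSB for Gram-positives, LB for Gram-negatives). Medium then replaced with fresh medium containing a concentration range above and below MIC, 37°C overnight. After 24 h biofilm resuspended in PBS, serially diluted, plated in duplicate, CFU counted after 24 h at 37°C. Activity relative to untreated; three technical replicates; MBEC50 reported.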

[2] = Selectivity index, ratio of IC50 for human A549 cells to MIC for Enterobacter cloacae
Enterobacter cloacae [3] = test: Antimicrobial activity against Enterobacter cloacae assessed as inhibition of microbial growth at 45 uM after 24 hrs; assay type: functional, organism-based
Procedure, shortened: (§2)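 Broth microdilution single-concentration read: overnight cultures diluted 1:1000, compound in DMF (≤2.0%) added, 37°C for 24 h, growth inhibition scored visually by lack of turbidity; triplicate. Gram-positives grown in TSB, Gram-negatives in LB.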

Staphylococcus aureus [4] = test: Induction of spontaneous mutation in Staphylococcus aureus at 2 to 10 MIC; assay type: functional, organism-based
Acinetobacter baumannii [5] = test: Antimicrobial activity against Acinetobacter baumannii assessed as inhibition of microbial growth at 45 uM after 24 hrs; assay type: functional, organism-based; procedure, shortened: as §2
Staphylococcus aureus [6] = test: Bactericidal activity against Staphylococcus aureus after 24 hrs; assay type: functional
Staphylococcus aureus [7] = test: Antimicrobial activity against Staphylococcus aureus assessed as inhibition of microbial growth at 45 uM after 24 hrs; assay type: functional, organism-based; procedure, shortened: as §2
Staphylococcus aureus [8] = test: Bactericidal activity against methicillin-resistant Staphylococcus aureus at MIC measured after drug wash out after 120 mins by time kill assay; assay type: functional
Procedure, shortened: (§3)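 MRSA from stationary phase was regrown 3 h in TSB and seeded at OD600 0.5. […] After 120 min, cells were centrifuged and washed, serially diluted and plated for CFU. Percent recovery is relative to no-drug controls.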

Acinetobacter baumannii [9] = test: Bactericidal activity against Acinetobacter baumannii after 24 hrs; assay type: functional
Pseudomonas aeruginosa [10] = test: Bactericidal activity against Pseudomonas aeruginosa after 24 hrs; assay type: functional
Enterococcus faecium [11] = test: Bactericidal activity against Enterococcus faecium after 24 hrs; assay type: functional
Acinetobacter baumannii [12] = test: Induction of spontaneous mutation in Acinetobacter baumannii at 2 to 10 MIC; assay type: functional, organism-based
Klebsiella pneumoniae [13] = test: Bactericidal activity against Klebsiella pneumoniae after 24 hrs; assay type: functional
Klebsiella pneumoniae [14] = test: Antimicrobial activity against Klebsiella pneumoniae assessed as inhibition of microbial growth at 45 uM after 24 hrs; assay type: functional, organism-based; procedure, shortened: as §2
[15] = Induction of hemolysis in human RBC at 10 uM incubated for 15 mins; assay type: cell-based, Erythrocyte; details: red blood cells, read-out: Activity
Procedure, shortened: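 Human RBCs from whole blood, resuspended 20% v/v in HA buffer (NaCl, CaCl2), compound 10 μM, 15 min at 37°C. Centrifuged 5,500 g for 1 min, supernatant OD543 read. Percent hemolysis against DMF vehicle (0%) and 1.0% Triton X-100 (100%); triplicate.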

Staphylococcus aureus [16] = test: Antibiofilm activity against Staphylococcus aureus incubated for 24 hrs followed by biofilm resuspension in PBS and measured after 24 hrs; assay type: functional; procedure, shortened: as §1
Enterobacter cloacae [17] = test: Induction of spontaneous mutation in Enterobacter cloacae at 2 to 10 MIC; assay type: functional, organism-based
Acinetobacter baumannii [18] = test: Antimicrobial activity against Acinetobacter baumannii assessed as inhibition of microbial growth after 24 hrs; assay type: functional
Procedure, shortened: (§4)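 Broth microdilution against multidrug-resistant clinical ESKAPE isolates. Overnight cultures (TSB for Gram-positives, LB for Gram-negatives) diluted 1:1000 in fresh medium, compound in DMF (≤2.0% DMF) added at decreasing concentrations, 37°C.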

Pseudomonas aeruginosa [19] = test: Antimicrobial activity against Pseudomonas aeruginosa isolate 1420 assessed as inhibition of microbial growth at 2 uM after 24 hrs; assay type: functional, organism-based
Klebsiella pneumoniae [20] = test: Induction of spontaneous mutation in Klebsiella pneumoniae at 2 to 10 MIC; assay type: functional, organism-based
[21] = Selectivity index, ratio of IC50 for human A549 cells to MIC for Klebsiella pneumoniae
Enterococcus faecium [22] = test: Antimicrobial activity against Enterococcus faecium assessed as inhibition of microbial growth after 24 hrs; assay type: functional; procedure, shortened: as §4
[23] = Selectivity index, ratio of IC50 for human A549 cells to MIC for Staphylococcus aureus
Pseudomonas aeruginosa [24] = test: Induction of spontaneous mutation in Pseudomonas aeruginosa at 2 to 10 MIC; assay type: functional, organism-based; details: 2 to 10 x MIC
Klebsiella pneumoniae [25] = test: Antimicrobial activity against Klebsiella pneumoniae assessed as inhibition of microbial growth after 24 hrs; assay type: functional; procedure, shortened: as §4
Pseudomonas aeruginosa [26] = test: Antimicrobial activity against Pseudomonas aeruginosa assessed as inhibition of microbial growth at 45 uM after 24 hrs; assay type: functional, organism-based; procedure, shortened: as §2
[27] = Cytotoxicity against human A549 cells assessed as cell viability recovery at 225 uM after 48 hrs by MTT assay; assay type: cell-based; details: read-out: Activity
Procedure, shortened: (§5)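 A549 cells grown in F-12K with L-glutamine, 10% FBS, 1% penicillin-streptomycin, seeded at 1.0 × 10^5 ml−1, allowed to adhere 24 h (37°C, 5% CO2), then exposed to compound in 45% w/v (2-hydroxypropyl)-β-cyclodextrin vehicle for 48 h. MTT 4 h, formazan solubilized in DMSO, absorbance 540 nm. Percent recovery versus vehicle-only; IC50 derived; at least three independent experiments.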

Pseudomonas aeruginosa [28] = test: Antimicrobial activity against Pseudomonas aeruginosa assessed as inhibition of microbial growth after 24 hrs; assay type: functional; procedure, shortened: as §4
Staphylococcus aureus [29] = test: Effect on bacterial density of methicillin-resistant Staphylococcus aureus at MIC measured over 2 hrs period by time kill assay; assay type: functional, organism-based
Staphylococcus aureus [30] = test: Bactericidal activity against methicillin-resistant Staphylococcus aureus assessed as cell survival recovery at MIC measured after drug wash out after 120 mins by time kill assay; assay type: functional; procedure, shortened: as §3
Staphylococcus aureus [31] = test: Antimicrobial activity against Staphylococcus aureus USA300 strain FPR3757 infected in mouse model of lethal peritonitis assessed as mouse survival at 2 uM, im dosed 1 hr post infection and measured after 5 days post infection; assay type: functional, organism-based
Procedure, shortened: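 Mice, six per group, infected i.p. with 1 × 10^8 CFU ml−1 S. aureus USA300 FPR3757 in PBS with 5% mucin. Compound given i.m. at 2 μM 1 h later; vehicle 45% w/v (2-hydroxypropyl)-β-cyclodextrin in water i.v.; vancomycin i.v. as control. Monitored twice daily for 5 days, pre-moribund animals euthanized. Survival compared by log-rank test.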

Staphylococcus aureus [32] = test: Antimicrobial activity against Staphylococcus aureus assessed as inhibition of microbial growth after 24 hrs; assay type: functional; procedure, shortened: as §4
Enterobacter cloacae [33] = test: Antibiofilm activity against Enterobacter cloacae incubated for 24 hrs followed by biofilm resuspension in PBS and measured after 24 hrs; assay type: functional; procedure, shortened: as §1
Enterobacter cloacae [34] = test: Bactericidal activity against Enterobacter cloacae after 24 hrs; assay type: functional
[35] = Selectivity index, ratio of IC50 for human A549 cells to MIC for Enterococcus faecium
Enterococcus faecium [36] = test: Antimicrobial activity against Enterococcus faecium assessed as inhibition of microbial growth at 45 uM after 24 hrs; assay type: functional, organism-based; procedure, shortened: as §2
Klebsiella pneumoniae [37] = test: Antibiofilm activity against Klebsiella pneumoniae incubated for 24 hrs followed by biofilm resuspension in PBS and measured after 24 hrs; assay type: functional; procedure, shortened: as §1
Enterococcus faecium [38] = test: Antibiofilm activity against Enterococcus faecium incubated for 24 hrs followed by biofilm resuspension in PBS and measured after 24 hrs; assay type: functional; procedure, shortened: as §1
[39] = Selectivity index, ratio of IC50 for human A549 cells to MIC for Pseudomonas aeruginosa
Enterobacter cloacae [40] = test: Antimicrobial activity against Enterobacter cloacae assessed as inhibition of microbial growth after 24 hrs; assay type: functional; procedure, shortened: as §4
Staphylococcus aureus [41] = test: Ratio of MIC for Staphylococcus aureus measured after 8 cycle passage to MIC for wild type Staphylococcus aureus; assay type: functional
[42] = Cytotoxicity against human A549 cells assessed as cell viability recovery up to 125 uM after 48 hrs by MTT assay; assay type: cell-based; details: read-out: Activity; procedure, shortened: as §5
Pseudomonas aeruginosa [43] = test: Antimicrobial activity against Pseudomonas aeruginosa isolate 1420 assessed as inhibition of microbial growth at 2 uM in presence of 100 uM efflux pump inhibitor reserpine after 24 hrs; assay type: functional, organism-based
Enterococcus faecium [44] = test: Induction of spontaneous mutation in Enterococcus faecium at 2 to 10 MIC; assay type: functional, organism-based
Pseudomonas aeruginosa [45] = test: Antibiofilm activity against Pseudomonas aeruginosa incubated for 24 hrs followed by biofilm resuspension in PBS and measured after 24 hrs; assay type: functional; procedure, shortened: as §1
[46] = Selectivity index, ratio of IC50 for human A549 cells to MIC for Acinetobacter baumannii
A549 = test: Cytotoxicity against human A549 cells after 48 hrs by MTT assay; assay type: cell-based; details: A549, 48 h; procedure, shortened: as §5

Compound: CCCCCCCN1C(=N)N(CCCC[C@H]2CNC(=N)N2CCc2cccc(C(F)(F)F)c2)C[C@@H]1CCCC
- MBEC50 (Acinetobacter baumannii [1]): 15 µM
- Selectivity Index [2]: 100
- growth inhibition (GI) (Enterobacter cloacae [3]): Active
- Activity (Staphylococcus aureus [4]): inactive
- growth inhibition (GI) (Acinetobacter baumannii [5]): Active
- MBC90 (Staphylococcus aureus [6]): 3.1 µM (≈ 1.71 µg/mL)
- growth inhibition (GI) (Staphylococcus aureus [7]): Active
- fold change (FC) (Staphylococcus aureus [8]): 2.5
- MBC90 (Acinetobacter baumannii [9]): 3.1 µM (≈ 1.71 µg/mL)
- MBC90 (Pseudomonas aeruginosa [10]): 4 µM (≈ 2.2 µg/mL)
- MBC90 (Enterococcus faecium [11]): 1.9 µM (≈ 1.05 µg/mL)
- Activity (Acinetobacter baumannii [12]): inactive
- MBC90 (Klebsiella pneumoniae [13]): 2.4 µM (≈ 1.32 µg/mL)
- growth inhibition (GI) (Klebsiella pneumoniae [14]): Active
- hemolysis at 0.25 h, 10 µM [15]: 0.34%
- MBEC50 (Staphylococcus aureus [16]): 14 µM
- Activity (Enterobacter cloacae [17]): inactive
- MIC (Acinetobacter baumannii [18]): 1.6 µM
- growth inhibition (GI) (Pseudomonas aeruginosa [19]): inactive
- Activity (Klebsiella pneumoniae [20]): inactive
- Selectivity Index [21]: 100
- MIC (Enterococcus faecium [22]): 1.6 µM
- Selectivity Index [23]: 100
- Activity (Pseudomonas aeruginosa [24]): inactive
- MIC (Klebsiella pneumoniae [25]): 1.6 µM
- growth inhibition (GI) (Pseudomonas aeruginosa [26]): Active
- viability at 48 h, 225 µM [27]: 40%
- MIC (Pseudomonas aeruginosa [28]): 1.6 µM
- Activity (Staphylococcus aureus [29]): inactive
- Survival (Staphylococcus aureus [30]): 0.2%
- Activity (Staphylococcus aureus [31]): Active
- MIC (Staphylococcus aureus [32]): 1.6 µM
- MBEC50 (Enterobacter cloacae [33]): 13 µM
- MBC90 (Enterobacter cloacae [34]): 3.1 µM (≈ 1.71 µg/mL)
- Selectivity Index [35]: 100
- growth inhibition (GI) (Enterococcus faecium [36]): Active
- MBEC50 (Klebsiella pneumoniae [37]): 7 µM
- MBEC50 (Enterococcus faecium [38]): 39 µM
- Selectivity Index [39]: 100
- MIC (Enterobacter cloacae [40]): 1.6 µM
- Ratio (Staphylococcus aureus [41]): 2
- viability at 48 h [42]: > 63%
- growth inhibition (GI) (Pseudomonas aeruginosa [43]): Active
- Activity (Enterococcus faecium [44]): inactive
- MBEC50 (Pseudomonas aeruginosa [45]): 20 µM
- Selectivity Index [46]: 100
- IC50 (A549): 164 µM
